Results on three compounds are retold here after ChEMBL document CHEMBL1150226, “Cytotoxic constituents from leaves of Aglaia elliptifolia” (2001).

What all share (assay type): functional
Settings in all cases: read-out: ED50 (the source's name)

One experiment concerns HT-29. Briefly: Cytotoxicity against human HT-29 cells. In outline: (§1)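 Cell lines obtained from the American Type Culture Collection; the assay protocol itself is given only by reference to earlier work.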
The next experiment has as its system KB. Briefly: Cytotoxicity against human KB cells. In outline:
(§2)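 KB and P-388 cells supplied by an academic laboratory (University of Illinois at Chicago); the assay protocol itself is given only by reference to earlier work.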

A further experiment concerns P388. Briefly: Cytotoxicity against mouse P388 cells. Put shortly:
as §2

In another experiment the test system is A549. Briefly: Cytotoxicity against human A549 cells. In outline: as §1
The subject of another experiment is HL-60. Briefly: Cytotoxicity against human HL60 cells. Put shortly:
as §1

Molecules are shown by their SMILES. Values after ≈ are worked out from the molar mass of the structure shown.

Take `C/C=C(\C)C(=O)N[C@@H]1CCCN1C(=O)[C@@H]1[C@@H](c2ccccc2)[C@]2(c3ccc(OC)cc3)Oc3cc(OC)cc(OC)c3[C@@]1(O)[C@@H]2O` [ELLIPTIFOLINE]: the EC50 is above 50 µg/mL in the experiment with HT-29; above 50 µg/mL in the experiment with KB; 3.41 µg/mL (≈ 5.42 µM) in the experiment on P388; 18.9 µg/mL (≈ 30.1 µM) in the experiment with A549; above 50 µg/mL in the experiment with HL-60.

As to `COc1ccc([C@@]23Oc4cc(OC)cc(OC)c4[C@]2(O)[C@H](O)[C@H](C(=O)O)[C@H]3c2ccccc2)cc1` [ROCAGLOIC ACID], the EC50 in the experiment with HT-29 is 0.00084 µg/mL (≈ 0.00176 µM); in the experiment with KB, 0.0023 µg/mL (≈ 0.00481 µM); in the experiment with P388, 0.0012 µg/mL (≈ 0.00251 µM); with A549 it was 0.00074 µg/mL (≈ 0.00155 µM); in the experiment with HL-60 it was 0.00084 µg/mL (≈ 0.00176 µM).

With `C/C=C(\C)C(=O)NC(CCCO)NC(=O)/C=C/c1ccccc1` (stereo not given), the EC50 is above 50 µg/mL in the experiment with HT-29; above 50 µg/mL with KB; 3.62 µg/mL (≈ 11.4 µM) with P388; above 50 µg/mL in the experiment with A549; 32.1 µg/mL (≈ 101 µM) in the experiment with HL-60.
